# Laboratory results: ChEMBL document CHEMBL1914406, “Inhibitory effect of novel 5-O-acyl juglones on mammalian DNA polymerase activity, cancer cell growth and inflammatory response” (Bioorg Med Chem, 2011)
# Calls of active or inactive are those of the source. No cut-off for these calls is given here.
# Key:
# [1] = tested on: HCT-116; assay: Cytotoxicity against human HCT116 cells by WST-1 assay; format: functional, cell-based
# In short: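 HCT116 colon carcinoma cells (ATCC) grown in McCoy's 5A with 10% FBS, penicillin and streptomycin, 37 °C, 5% CO2. Plated at 1 × 10⁴ cells/well together with compound, which was diluted from a 10 mM DMSO stock into medium (final 0.5% DMSO). Incubated 24 h. Viability read by WST-1, expressed relative to untreated cells.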
# [2] = tested on: RAW264.7; assay: Antiinflammatory activity in mouse RAW264.7 cells assessed as inhibition of LPS-induced TNFalpha secretion at 5 uM treated 30 mins before LPS challenge measured after 24 hrs by ELISA; format: functional, cell-based
# In short: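 RAW264.7 cells in MEM with 4.5 g/L glucose, 10% FCS, 5 mM L-glutamine, at 37 °C in 5% CO2. Seeded at 5 × 10⁴ cells/well and grown 24 h. Compound (final 1 and 5 µM) given 30 min before 100 ng/mL LPS. After 24 h, TNF-α in the medium measured by ELISA, relative to the no-compound value (100%). Mean ± SE, n = 4.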
# [3] = tested on: RAW264.7; assay: Cytotoxicity against mouse RAW264.7 cells at 5 uM; format: cell-based; details: raw264.7, 5 µM
# [4] = Cytotoxicity against mouse RAW264.7 cells; format: cell-based; details: read-out: LD50 (the source's name)
# [5] = tested on: Mus musculus; assay: Antiinflammatory activity in mouse assessed as inhibition of TPA-induced mouse ear edema at 500 ug/ear administered 30 mins before TPA challenge measured after 7 hrs relative to untreated control; format: functional, organism-based
# In short: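 Compound (500 µg) applied to one mouse ear; 30 min later TPA (0.5 µg) applied to both ears. Edema scored after 7 h and expressed as percentage of edema. Mean ± SE, n = 6.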
# [6] = biological target: T1, DNA polymerase lambda (Homo sapiens) (UniProt Q9UGP5); assay: Inhibition of recombinant His-tagged human DNA polymerase lambda using poly(dA)/oligo(dT)18 (A/T = 2/1) and dTTP as the DNA template-primer and nucleotide substrate at 10 uM after 60 mins
# T1 sequence (whole entry): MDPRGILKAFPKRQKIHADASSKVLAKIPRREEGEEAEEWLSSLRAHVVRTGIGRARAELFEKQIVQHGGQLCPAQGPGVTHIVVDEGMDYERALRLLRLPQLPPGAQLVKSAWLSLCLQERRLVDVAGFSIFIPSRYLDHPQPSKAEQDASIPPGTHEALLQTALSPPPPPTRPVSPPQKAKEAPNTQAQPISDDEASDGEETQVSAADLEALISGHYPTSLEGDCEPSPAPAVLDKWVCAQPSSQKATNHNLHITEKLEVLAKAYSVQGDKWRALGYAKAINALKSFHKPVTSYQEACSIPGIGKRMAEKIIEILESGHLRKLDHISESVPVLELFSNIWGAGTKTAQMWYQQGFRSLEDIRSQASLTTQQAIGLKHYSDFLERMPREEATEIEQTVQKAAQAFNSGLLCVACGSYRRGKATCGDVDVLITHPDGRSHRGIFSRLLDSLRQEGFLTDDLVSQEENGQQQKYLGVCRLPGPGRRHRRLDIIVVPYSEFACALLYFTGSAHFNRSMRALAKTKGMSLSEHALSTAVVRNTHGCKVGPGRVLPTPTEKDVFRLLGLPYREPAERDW
# In short: (§1)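 Compound in DMSO, sonicated 30 s. Premixed 0 °C, 10 min with enzyme (0.05 units) in 50 mM Tris-HCl pH 7.5, 1 mM DTT, 50% glycerol, 0.1 mM EDTA, then added to standard reaction mixture. Template-primers: poly(dA)/oligo(dT)18 (2/1) for pols, oligo(dT)18 for TdT, poly(rA)/oligo(dT)18 for HIV-1 RT, with [3H]dTTP. 60 min at 37 °C (Taq 74 °C). Activity relative to no-inhibitor control; mean ± SE of three experiments.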
# [7] = species: Bos taurus; assay: Inhibition of calf DNA polymerase alpha using poly(dA)/oligo(dT)18 (A/T = 2/1) and dTTP as the DNA template-primer and nucleotide substrate at 10 uM after 60 mins; in short: as §1
# [8] = species: Homo sapiens; assay: Inhibition of histidine-tagged human DNA polymerase gamma using poly(dA)/oligo(dT)18 (A/T = 2/1) and dTTP as the DNA template-primer and nucleotide substrate at 10 uM after 60 mins; in short: as §1
# [9] = biological target: T2, DNA polymerase kappa (Homo sapiens) (UniProt Q9UBT6); assay: Inhibition of C-terminal His6-tagged human DNA polymerase kappa (amino acids 1 to 560) using poly(dA)/oligo(dT)18 (A/T = 2/1) and dTTP as the DNA template-primer and nucleotide substrate at 10 uM after 60 mins
# T2 sequence (whole entry): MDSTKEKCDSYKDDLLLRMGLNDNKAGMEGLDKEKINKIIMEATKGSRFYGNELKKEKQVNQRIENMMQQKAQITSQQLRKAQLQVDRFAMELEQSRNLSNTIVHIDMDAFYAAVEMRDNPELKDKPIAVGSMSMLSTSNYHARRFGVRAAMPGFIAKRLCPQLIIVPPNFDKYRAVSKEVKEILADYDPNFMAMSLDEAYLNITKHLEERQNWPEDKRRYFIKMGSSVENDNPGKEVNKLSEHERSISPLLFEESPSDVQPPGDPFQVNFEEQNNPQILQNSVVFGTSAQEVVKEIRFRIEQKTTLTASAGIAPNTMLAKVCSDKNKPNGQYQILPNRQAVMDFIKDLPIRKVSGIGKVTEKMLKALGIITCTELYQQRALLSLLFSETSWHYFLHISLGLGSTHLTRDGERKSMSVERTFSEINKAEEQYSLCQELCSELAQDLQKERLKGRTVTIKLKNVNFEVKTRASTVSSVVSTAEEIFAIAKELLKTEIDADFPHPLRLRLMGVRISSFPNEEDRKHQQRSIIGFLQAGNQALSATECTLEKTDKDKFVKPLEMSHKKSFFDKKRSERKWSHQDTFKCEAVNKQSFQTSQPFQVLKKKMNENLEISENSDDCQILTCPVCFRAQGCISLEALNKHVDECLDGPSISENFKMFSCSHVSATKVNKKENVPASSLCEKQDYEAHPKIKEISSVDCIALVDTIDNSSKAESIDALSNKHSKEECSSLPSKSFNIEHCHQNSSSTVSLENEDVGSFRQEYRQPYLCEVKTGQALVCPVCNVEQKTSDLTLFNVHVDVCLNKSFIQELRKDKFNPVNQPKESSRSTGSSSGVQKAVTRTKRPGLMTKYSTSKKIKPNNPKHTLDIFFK
# [10] = species: Bos taurus; assay: Inhibition of calf DNA polymerase alpha using bovine deoxyribonuclease 1-treated DNA and dNTP as the DNA template-primer and nucleotide substrate at 10 uM after 60 mins
# [11] = species: Homo sapiens; assay: Inhibition of histidine-tagged human DNA polymerase gamma using bovine deoxyribonuclease 1-treated DNA and dNTP as the DNA template-primer and nucleotide substrate at 10 uM after 60 mins
# [12] = biological target: T2, DNA polymerase kappa (Homo sapiens); assay: Inhibition of C-terminal His6-tagged human DNA polymerase kappa (amino acids 1 to 560) using bovine deoxyribonuclease 1-treated DNA and dNTP as the DNA template-primer and nucleotide substrate at 10 uM after 60 mins
# [13] = biological target: T1, DNA polymerase lambda (Homo sapiens); assay: Inhibition of recombinant His-tagged human DNA polymerase lambda using bovine deoxyribonuclease 1-treated DNA and dNTP as the DNA template-primer and nucleotide substrate at 10 uM after 60 mins
# [14] = tested on: Nucleic Acid; assay: Binding affinity to DNA assessed as thermal transition of DNA relative to control; format: nucleic-acid assay
SMILES,Activity [1],Activity [2],Activity [3],CC50 [4],Activity [5],inhibition [6],inhibition [7],inhibition [8],inhibition [9],inhibition [10],inhibition [11],inhibition [12],inhibition [13],Activity [14]
CCCCCCCCCCCCCCCCCC(=O)O [STEARIC ACID],inactive,inactive,Non-toxic,> 10 µM,inactive,inactive,inactive,inactive,inactive,inactive,inactive,inactive,inactive,–
CCCCC/C=C\C/C=C\CCCCCCCC(=O)O [LINOLEIC ACID],inactive,inactive,Non-toxic,> 10 µM,inactive,inactive,inactive,inactive,inactive,inactive,inactive,inactive,inactive,–
CC/C=C\C/C=C\C/C=C\C/C=C\C/C=C\CCCC(=O)Oc1cccc2c1C(=O)C=CC2=O,–,–,Non-toxic,> 10 µM,Active,Active,Active,Active,Active,Active,Active,Active,Active,inactive
CCC(=O)O [PROPIONIC ACID],inactive,inactive,Non-toxic,> 10 µM,inactive,inactive,inactive,inactive,inactive,inactive,inactive,inactive,inactive,–
CC/C=C\C/C=C\C/C=C\C/C=C\C/C=C\C/C=C\CCC(=O)O [DOCONEXENT],inactive,inactive,Non-toxic,> 10 µM,inactive,inactive,inactive,inactive,inactive,inactive,inactive,inactive,inactive,–
CC/C=C\C/C=C\C/C=C\CCCCCCCC(=O)O [LINOLENIC ACID],inactive,inactive,Non-toxic,> 10 µM,inactive,inactive,inactive,inactive,inactive,inactive,inactive,inactive,inactive,–
CCCCCCCC/C=C\CCCCCCCC(=O)O [OLEIC ACID],inactive,inactive,Non-toxic,> 10 µM,inactive,inactive,inactive,inactive,inactive,inactive,inactive,inactive,inactive,–
CCCCCC(=O)O [HEXANOATE],inactive,inactive,Non-toxic,> 10 µM,inactive,inactive,inactive,inactive,inactive,inactive,inactive,inactive,inactive,–
CC(=O)O [ACETIC ACID],inactive,inactive,Non-toxic,> 10 µM,inactive,inactive,inactive,inactive,inactive,inactive,inactive,inactive,inactive,–
CC/C=C\C/C=C\C/C=C\C/C=C\C/C=C\CCCC(=O)O [ICOSAPENT],inactive,inactive,Non-toxic,> 10 µM,inactive,inactive,inactive,inactive,inactive,inactive,inactive,inactive,inactive,–
CCCCCCCCCCCC(=O)O [DODECANOATE],inactive,inactive,Non-toxic,> 10 µM,inactive,inactive,inactive,inactive,inactive,inactive,inactive,inactive,inactive,–
CC1=CC(=O)c2ccccc2C1=O,–,–,–,–,–,–,–,Active,–,–,Active,–,–,–
